Key:
Stomach [1] = assay: Biodistribution in stomach of BALB/c mouse bearing rat AR42J cells at 0.37 MBq, iv after 24 hrs; type: ADME, organism-based, AR-42J; conditions: in vivo
Procedure, shortened: (§1)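 AR42J tumor grown in right flank of male BALB/c nude mice (20-25 g, 6-8 weeks) by sc injection of 5 × 10⁶ cells; used after ~2 weeks at 4-6 mm diameter. Groups of five received 0.37 MBq (0.1 μg) ¹¹¹In-DOTA conjugate iv via tail vein (labeled in 0.25 M NH₄OAc pH 5.5, 95 °C, 15 min). Tissues dissected at 2, 6 or 24 h, weighed, γ-counted against 1% injected-activity standards; %ID/g, mean ± SD.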

Blood [2] = assay: Biodistribution in blood of BALB/c mouse bearing rat AR42J cells at 0.37 MBq, iv after 2 hrs under cold condition; type: ADME, organism-based, AR-42J; conditions: in vivo
Procedure, shortened: (§2)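 Receptor block: groups of three AR42J tumor-bearing male BALB/c nude mice co-injected iv via tail vein with 0.37 MBq (0.1 μg) ¹¹¹In-DOTA conjugate plus 50 μg octreotide. Killed by CO₂/O₂ at 2 h; blood, tumor and tissues dissected, weighed and γ-counted against 1% injected-activity standards; %ID/g reported as mean ± SD.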

Liver [3] = assay: Biodistribution in liver of BALB/c mouse bearing rat AR42J cells at 0.37 MBq, iv after 24 hrs; type: ADME, organism-based, AR-42J; conditions: in vivo; procedure, shortened: as §1
Pancreas [4] = assay: Biodistribution in pancreas of BALB/c mouse bearing rat AR42J cells at 0.37 MBq, iv after 6 hrs; type: ADME, organism-based, AR-42J; conditions: in vivo; procedure, shortened: as §1
Kidney [5] = assay: Biodistribution in kidney of BALB/c mouse bearing rat AR42J cells at 0.37 MBq, iv after 24 hrs; type: ADME, organism-based, AR-42J; conditions: in vivo; procedure, shortened: as §1
Kidney [6] = assay: Biodistribution in kidney of BALB/c mouse bearing rat AR42J cells at 0.37 MBq, iv after 2 hrs; type: ADME, organism-based, AR-42J; conditions: in vivo; procedure, shortened: as §1
Liver [7] = assay: Biodistribution in liver of BALB/c mouse bearing rat AR42J cells at 0.37 MBq, iv after 6 hrs; type: ADME, organism-based, AR-42J; conditions: in vivo; procedure, shortened: as §1
Pancreas [8] = assay: Biodistribution in pancreas of BALB/c mouse bearing rat AR42J cells at 0.37 MBq, iv after 2 hrs; type: ADME, organism-based, AR-42J; conditions: in vivo; procedure, shortened: as §1
Liver [9] = assay: Biodistribution in liver of BALB/c mouse bearing rat AR42J cells at 0.37 MBq, iv after 2 hrs; type: ADME, organism-based, AR-42J; conditions: in vivo; procedure, shortened: as §1
Blood [10] = assay: Biodistribution in blood of BALB/c mouse bearing rat AR42J cells at 0.37 MBq, iv after 6 hrs; type: ADME, organism-based, AR-42J; conditions: in vivo; procedure, shortened: as §1
Blood [11] = assay: Biodistribution in blood of BALB/c mouse bearing rat AR42J cells at 0.37 MBq, iv after 24 hrs; type: ADME, organism-based, AR-42J; conditions: in vivo; procedure, shortened: as §1
Stomach [12] = assay: Biodistribution in stomach of BALB/c mouse bearing rat AR42J cells at 0.37 MBq, iv after 6 hrs; type: ADME, organism-based, AR-42J; conditions: in vivo; procedure, shortened: as §1
Stomach [13] = assay: Biodistribution in stomach of BALB/c mouse bearing rat AR42J cells at 0.37 MBq, iv after 2 hrs under cold condition; type: ADME, organism-based, AR-42J; conditions: in vivo; procedure, shortened: as §2
[14] = Biodistribution in adrenal gland of BALB/c mouse bearing rat AR42J cells at 0.37 MBq, iv after 2 hrs under cold condition; type: ADME, organism-based, AR-42J; conditions: in vivo; procedure, shortened: as §2
[15] = Biodistribution in adrenal gland of BALB/c mouse bearing rat AR42J cells at 0.37 MBq, iv after 24 hrs; type: ADME, organism-based, AR-42J; conditions: in vivo; procedure, shortened: as §1
[16] = biological target: Somatostatin receptor type 2 (Rattus norvegicus, UniProt P30680); assay: Displacement of [111In]DOTA0,Tyr3]octreotide from SSTR2 receptor in rat AR42J cells; type: cell-based, AR-42J
Sequence of Somatostatin receptor type 2 (P30680 whole entry): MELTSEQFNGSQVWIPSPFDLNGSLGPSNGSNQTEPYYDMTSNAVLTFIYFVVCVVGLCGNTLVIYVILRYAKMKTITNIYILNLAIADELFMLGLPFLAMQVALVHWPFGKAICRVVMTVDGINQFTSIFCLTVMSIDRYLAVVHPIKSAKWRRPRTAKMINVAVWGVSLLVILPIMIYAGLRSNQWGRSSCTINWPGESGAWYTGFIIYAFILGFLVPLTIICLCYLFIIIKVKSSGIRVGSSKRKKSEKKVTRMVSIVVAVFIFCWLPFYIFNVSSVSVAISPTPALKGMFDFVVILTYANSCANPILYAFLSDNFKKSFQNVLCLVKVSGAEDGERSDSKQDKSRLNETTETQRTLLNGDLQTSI
Procedure, shortened: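 AR42J cells (DMEM, 10% FCS, 37 °C, 5% CO₂) seeded 8 × 10⁵/well and grown to confluence, washed with DMEM + 0.1% BSA. Incubated 3 h at 37 °C with [¹¹¹In-DOTA⁰,Tyr³]octreotide tracer (40 000 dpm) and unlabeled peptide at 0.1-300 nM. Washed twice; cell-bound activity γ-counted. IC₅₀ from fitted sigmoidal displacement curves with 95% CI.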

[17] = Biodistribution in tumor of BALB/c mouse bearing rat AR42J cells at 0.37 MBq, iv after 6 hrs; type: ADME, organism-based, Neoplasm, AR-42J; conditions: in vivo; procedure, shortened: as §1
[18] = Biodistribution in tumor of BALB/c mouse bearing rat AR42J cells at 0.37 MBq, iv after 2 hrs; type: ADME, organism-based, Neoplasm, AR-42J; conditions: in vivo; procedure, shortened: as §1
Kidney [19] = assay: Biodistribution in kidney of BALB/c mouse bearing rat AR42J cells at 0.37 MBq, iv after 2 hrs under cold condition; type: ADME, organism-based, AR-42J; conditions: in vivo; procedure, shortened: as §2
Blood [20] = assay: Biodistribution in blood of BALB/c mouse bearing rat AR42J cells at 0.37 MBq, iv after 2 hrs; type: ADME, organism-based, AR-42J; conditions: in vivo; procedure, shortened: as §1
Kidney [21] = assay: Biodistribution in kidney of BALB/c mouse bearing rat AR42J cells at 0.37 MBq, iv after 6 hrs; type: ADME, organism-based, AR-42J; conditions: in vivo; procedure, shortened: as §1
Pancreas [22] = assay: Biodistribution in pancreas of BALB/c mouse bearing rat AR42J cells at 0.37 MBq, iv after 2 hrs under cold condition; type: ADME, organism-based, AR-42J; conditions: in vivo; procedure, shortened: as §2
[23] = Biodistribution in tumor of BALB/c mouse bearing rat AR42J cells at 0.37 MBq, iv after 24 hrs; type: ADME, organism-based, Neoplasm, AR-42J; conditions: in vivo; procedure, shortened: as §1
Stomach [24] = assay: Biodistribution in stomach of BALB/c mouse bearing rat AR42J cells at 0.37 MBq, iv after 2 hrs; type: ADME, organism-based, AR-42J; conditions: in vivo; procedure, shortened: as §1
Liver [25] = assay: Biodistribution in liver of BALB/c mouse bearing rat AR42J cells at 0.37 MBq, iv after 2 hrs under cold condition; type: ADME, organism-based, AR-42J; conditions: in vivo; procedure, shortened: as §2
Pancreas [26] = assay: Biodistribution in pancreas of BALB/c mouse bearing rat AR42J cells at 0.37 MBq, iv after 24 hrs; type: ADME, organism-based, AR-42J; conditions: in vivo; procedure, shortened: as §1
[27] = Octanol-water partition coefficient, log D at pH 7.4; type: physicochemical
Procedure, shortened: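 ¹¹¹In-labeled conjugate (~148 kBq) in PBS pH 7.4 mixed 1:1 with n-octanol and shaken 2 min. Phases separated by centrifugation (5 min, 250g); triplicate aliquots of each layer γ-counted. log D = log₁₀(octanol counts/aqueous counts), from at least two independent experiments.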

[28] = Biodistribution in adrenal gland of BALB/c mouse bearing rat AR42J cells at 0.37 MBq, iv after 2 hrs; type: ADME, organism-based, AR-42J; conditions: in vivo; procedure, shortened: as §1
[29] = Biodistribution in adrenal gland of BALB/c mouse bearing rat AR42J cells at 0.37 MBq, iv after 6 hrs; type: ADME, organism-based, AR-42J; conditions: in vivo; procedure, shortened: as §1
[30] = Biodistribution in tumor of BALB/c mouse bearing rat AR42J cells at 0.37 MBq, iv after 2 hrs under cold condition; type: ADME, organism-based, Neoplasm, AR-42J; conditions: in vivo; procedure, shortened: as §2

**Q.** Which results are given for `C[C@@H](O)[C@@H]1NC(=O)[C@H](CCCCN)NC(=O)[C@@H](Cc2c[nH]c3ccccc23)NC(=O)[C@H](Cc2ccc(O)cc2)NC(=O)[C@@H](NC(=O)[C@@H](Cc2ccccc2)NC(=O)CCCCCn2cc(COc3cc(OCc4cn(CCCCCC(=O)N[C@H](Cc5ccccc5)C(=O)N[C@H]5CSSC[C@@H](C(=O)N[C@H](CO)[C@@H](C)O)NC(=O)[C@H]([C@@H](C)O)NC(=O)[C@H](CCCCN)NC(=O)[C@@H](Cc6c[nH]c7ccccc67)NC(=O)[C@H](Cc6ccc(O)cc6)NC5=O)nn4)cc(C(=O)NS(=O)(=O)CCNC(=O)CN4CCN(CC(=O)O)CCN(CC(=O)O)CCN(CC(=O)O)CC4)c3)nn2)CSSC[C@@H](C(=O)N[C@H](CO)[C@@H](C)O)NC1=O`?
**A.** Drug uptake (Stomach [1]): 2.97 % ID/g; Drug uptake (Blood [2]): 2.31 % ID/g; Drug uptake (Liver [3]): 5.54 % ID/g; Drug uptake (Pancreas [4]): 1.69 % ID/g; Drug uptake (Kidney [5]): 11.74 % ID/g; Drug uptake (Kidney [6]): 92.2 % ID/g; Drug uptake (Liver [7]): 14.92 % ID/g; Drug uptake (Pancreas [8]): 2.96 % ID/g; Drug uptake (Liver [9]): 18.67 % ID/g; Drug uptake (Blood [10]): 0.86 % ID/g; Drug uptake (Blood [11]): 0.17 % ID/g; Drug uptake (Stomach [12]): 7.78 % ID/g; Drug uptake (Stomach [13]): 3.46 % ID/g; Drug uptake [14]: 1.56 % ID/g; Drug uptake [15]: 1.27 % ID/g; IC50 [16]: 2.45 nM; Drug uptake [17]: 30.91 % ID/g; Drug uptake [18]: 25.31 % ID/g; Drug uptake (Kidney [19]): 57.78 % ID/g; Drug uptake (Blood [20]): 1.52 % ID/g; Drug uptake (Kidney [21]): 65.61 % ID/g; Drug uptake (Pancreas [22]): 1.18 % ID/g; Drug uptake [23]: 12.14 % ID/g; Drug uptake (Stomach [24]): 10.21 % ID/g; Drug uptake (Liver [25]): 22.67 % ID/g; Drug uptake (Pancreas [26]): 0.36 % ID/g; logD [27]: -1.79; Drug uptake [28]: 2.69 % ID/g; Drug uptake [29]: 2.49 % ID/g; Drug uptake [30]: 5.55 % ID/g

From ChEMBL document CHEMBL1157765, “Synthesis of DOTA-conjugated multimeric [Tyr3]octreotide peptides via a combination of Cu(I)-catalyzed "click" cycloaddition and thio acid/sulfonyl azide "sulfo-click" amidation and their in vivo evaluation” (J Med Chem, 2010)
